pEC50: −log10 of the molar value. One block for each molecule: values may come before it. The source made the active and inactive calls. The rule behind the calls is not given here.
Legend:
[1] = Chemical stability assessed as half life; assay type: physicochemical
Caspase-3 = target: T1, Caspase-3 (Homo sapiens, UniProt P42574); assay: Inhibition of human recombinant caspase 3 assessed as accumulation of 7-amino-4-methylcoumarin substrate
T1 sequence (P42574 whole entry): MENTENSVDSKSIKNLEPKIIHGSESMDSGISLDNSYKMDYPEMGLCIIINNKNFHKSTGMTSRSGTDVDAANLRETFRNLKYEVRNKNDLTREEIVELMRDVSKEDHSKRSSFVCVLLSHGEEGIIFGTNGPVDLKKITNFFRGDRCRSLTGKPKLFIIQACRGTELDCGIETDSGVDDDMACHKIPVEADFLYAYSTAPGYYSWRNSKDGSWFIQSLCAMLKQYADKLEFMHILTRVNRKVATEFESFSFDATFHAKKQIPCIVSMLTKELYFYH
In short: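 Substrates at 10 µM: Ac-DEVD-AMC (caspase 3), Ac-VEID-AMC (caspase 6), Ac-IETD-AMC (caspase 8), added after 10 min preincubation with inhibitor (5 pM–500 µM). Duplicates, two runs; EC50 by nonlinear regression.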

[2] = Lipophilicity, log P of the compound; assay type: physicochemical; settings: octanol/water
Liver = assay: Metabolic stability […] mouse liver assessed as ratio of peak to total radioactivity present on chromatogram at 3.7 MBq, iv after 2 mins; assay type: ADME, organism-based; settings: in vivo
In short: (§1)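 [¹⁸F]15 (7.4 MBq) injected iv into non-tumor-bearing C3H/hej mice. Plasma and liver were snap-frozen, extracted with ice-cold acetonitrile (liver homogenized), centrifuged and dried. Extracts were analyzed by reverse-phase C18 radio-HPLC (ammonium formate/methanol:acetonitrile gradient). Percent parent = parent peak relative to total chromatogram radioactivity. Plasma: average of 3 studies per time point; liver: individual results from two samples.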

Plasma [3] = assay: Metabolic stability in […] mouse plasma assessed as ratio of peak to total radioactivity present on chromatogram at 3.7 MBq, iv after 2 mins; assay type: ADME, organism-based, RIF-1; settings: in vivo, in the assay text read “7.4 MBq” for “3.7 MBq”; in short: as §1
[4] = Increase in drug uptake in mouse RIF1 cells after 60 mins relative to control; assay type: ADME, cell-based; settings: rif-1, 1 h
In short: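 RIF-1 murine fibrosarcoma cells, plated in triplicate 2–3 days ahead, were exposed to CDDP at 100 µM or to vehicle (0.1% DMSO) for 48 h. About 10 µCi/well of the 18F tracer was then taken up for 60 min at 37 °C. Cells were collected, washed, resuspended in PBS and gamma-counted. Decay-corrected counts/min were normalised to mg protein (BCA), and the treated level was compared with the untreated one.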

Plasma [5] = assay: Metabolic stability in […] mouse plasma assessed as ratio of peak to total radioactivity present on chromatogram at 3.7 MBq, iv after 15 mins; assay type: ADME, organism-based; settings: in vivo, 0.25 h; in short: as §1
Caspase-3 (Mus musculus) = target: T2, Caspase-3 (Mus musculus) (UniProt P70677); assay: Inhibition of caspase 3 in mouse RIF1 cells assessed as disruption of cisplatin-stimulated PARP induction by Western blot; assay type: cell-based; settings: RIF-1
T2 sequence (whole entry): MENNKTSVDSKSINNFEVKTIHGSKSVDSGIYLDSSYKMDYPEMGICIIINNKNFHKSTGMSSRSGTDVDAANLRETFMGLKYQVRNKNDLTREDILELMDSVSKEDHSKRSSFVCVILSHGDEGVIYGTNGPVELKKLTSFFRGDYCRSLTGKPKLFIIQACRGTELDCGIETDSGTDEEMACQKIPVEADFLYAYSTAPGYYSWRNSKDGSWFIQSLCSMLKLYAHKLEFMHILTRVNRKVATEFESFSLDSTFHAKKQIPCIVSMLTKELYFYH
In short: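 RIF-1 murine fibrosarcoma cells were pretreated 15 min with caspase inhibitors (Z-VAD-FMK 100 µM as control), then given cisplatin 100 µM for 48 h. Lysates were made in RIPA with protease/phosphatase inhibitors, and 30 µg protein was run on 4–12% SDS-PAGE and blotted to PVDF. Probed with anti-cleaved PARP (89 kDa fragment) and α-tubulin loading control, detected by ECL.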

Caspase-7 = target: T3, Caspase-7 (Homo sapiens, UniProt P55210); assay: Inhibition of human recombinant caspase 7 assessed as accumulation of 7-amino-4-methylcoumarin substrate
T3 sequence (P55210 whole entry): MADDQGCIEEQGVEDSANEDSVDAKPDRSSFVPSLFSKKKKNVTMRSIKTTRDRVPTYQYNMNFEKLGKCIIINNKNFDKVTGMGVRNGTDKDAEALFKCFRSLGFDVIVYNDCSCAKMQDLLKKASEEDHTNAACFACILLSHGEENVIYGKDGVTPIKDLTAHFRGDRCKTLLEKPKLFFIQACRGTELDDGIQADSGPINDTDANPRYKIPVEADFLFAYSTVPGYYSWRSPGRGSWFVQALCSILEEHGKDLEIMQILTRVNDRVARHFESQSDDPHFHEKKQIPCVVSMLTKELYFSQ
In short: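 Isatin (5 pM–500 µM, 9 levels) preincubated 10 min, then Ac-DEVD-AMC (10 µM final) added for 30 min. 7-AMC fluorescence read at ex 355/em 460 nm against no-enzyme controls. EC50 by nonlinear regression; duplicates, two runs.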

Caspase-6 = target: T4, Caspase-6 (Homo sapiens, UniProt P55212); assay: Inhibition of human recombinant caspase 6 assessed as accumulation of 7-amino-4-methylcoumarin substrate
T4 sequence (P55212 whole entry): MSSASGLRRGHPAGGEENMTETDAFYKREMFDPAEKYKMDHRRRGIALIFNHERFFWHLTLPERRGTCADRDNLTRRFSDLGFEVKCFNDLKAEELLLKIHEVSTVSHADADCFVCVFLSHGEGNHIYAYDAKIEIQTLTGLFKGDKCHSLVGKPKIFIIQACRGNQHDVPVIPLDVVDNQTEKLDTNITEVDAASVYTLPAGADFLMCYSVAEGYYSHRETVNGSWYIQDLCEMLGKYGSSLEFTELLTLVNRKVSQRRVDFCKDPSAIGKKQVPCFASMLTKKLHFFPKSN
In short: (§2)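 Substrates at 10 µM: Ac-DEVD-AMC (caspase 3), Ac-VEID-AMC (caspase 6), Ac-IETD-AMC (caspase 8), added after 10 min preincubation with inhibitor (5 pM–500 µM). 7-AMC read after 30 min at ex 355/em 460 nm. Duplicates, two runs; EC50 by nonlinear regression.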

Caspase-1 = target: T5, Caspase-1 (Homo sapiens, UniProt P29466); assay: Inhibition of human recombinant caspase 1 assessed as accumulation of 7-amino-4-methylcoumarin substrate
T5 sequence (P29466 whole entry): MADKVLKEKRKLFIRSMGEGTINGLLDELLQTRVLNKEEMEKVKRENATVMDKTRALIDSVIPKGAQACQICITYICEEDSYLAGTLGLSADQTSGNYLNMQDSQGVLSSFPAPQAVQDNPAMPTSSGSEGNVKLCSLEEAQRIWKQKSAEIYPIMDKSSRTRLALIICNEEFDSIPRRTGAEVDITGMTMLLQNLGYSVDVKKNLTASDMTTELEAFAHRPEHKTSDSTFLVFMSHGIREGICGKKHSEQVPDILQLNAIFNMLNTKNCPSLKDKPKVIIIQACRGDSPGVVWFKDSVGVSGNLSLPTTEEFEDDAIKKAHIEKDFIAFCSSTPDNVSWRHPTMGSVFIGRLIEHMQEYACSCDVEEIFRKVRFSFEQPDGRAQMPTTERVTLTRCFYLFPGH
In short: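 Recombinant human caspase 1 (0.5 units) at 37 °C in 100 mM HEPES pH 7.4, 0.1% CHAPS, 100 mM NaCl, 5 mM 2-mercaptoethanol, 2 mM EDTA, 10% sucrose, 5% DMSO final. Inhibitor (5 pM–500 µM, 9 concentrations) preincubated 10 min before adding 10 µM Ac-YVAD-AMC for 30 min. 7-AMC fluorescence read at ex 355/em 460 nm against no-enzyme controls. Duplicates, two runs; EC50 by nonlinear regression.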

Caspase-8 = Caspase-8 (Homo sapiens, UniProt Q14790); assay: Inhibition of human recombinant caspase 8 assessed as accumulation of 7-amino-4-methylcoumarin substrate; in short: as §2
Sequence of Caspase-8 (Q14790 217-374 limits assumed): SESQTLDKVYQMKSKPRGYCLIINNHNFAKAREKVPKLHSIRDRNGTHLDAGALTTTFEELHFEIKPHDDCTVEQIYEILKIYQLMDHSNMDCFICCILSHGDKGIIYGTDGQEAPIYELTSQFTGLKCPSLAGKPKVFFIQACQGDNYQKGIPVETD
Sequence of Caspase-8 (Q14790 385-479 limits assumed): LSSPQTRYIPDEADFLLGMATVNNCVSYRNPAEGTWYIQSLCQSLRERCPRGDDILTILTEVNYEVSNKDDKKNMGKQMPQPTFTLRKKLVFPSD

[6] = Metabolic stability in mouse liver S9 fraction at pH 7.4; assay type: ADME, subcellular; settings: s9, pH 7.4
In short: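 Mouse liver homogenized in 50 mM Tris–150 mM KCl–HCl pH 7.4 and spun at 10000g for 30 min to give S9. Compound (10 µL of 10 mM stock) was incubated with S9 (20 µL of 33.26 mg/mL) and 0.5 mM NADPH in Tris-HCl pH 7.4 (1 mL total), 60 min at 37 °C in air. Stopped with ice-cold acetonitrile and analyzed by gradient reverse-phase HPLC.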

half-life [1]: 59.9 days
SMILES: O=C1C(=O)N(Cc2ccc([125I])cc2)c2ccc(S(=O)(=O)N3CCC[C@H]3COc3ccccc3)cc21

pEC50 (Caspase-3): 7.30
SMILES: O=C1C(=O)N(Cc2ccc(F)cc2)c2ccc(S(=O)(=O)N3CCC[C@H]3COc3ccccc3)cc21

logP [2]: 1.61
SMILES: O=C1C(=O)N(Cc2cn(CCF)nn2)c2ccc(S(=O)(=O)N3CCC[C@H]3COc3ccc(F)cc3F)cc21

pEC50 (Caspase-3): 7.97
SMILES: O=C1C(=O)N(Cc2ccc(F)cc2)c2ccc(S(=O)(=O)N3CCC[C@H]3COC3CCOCC3)cc21

Activity (Liver): 35.7% | Activity (Plasma [3]): 86.1% | fold change (FC) [4]: 1.5 | Activity (Plasma [5]): 61.3%
SMILES: O=C1C(=O)N(Cc2cn(CC[18F])nn2)c2ccc(S(=O)(=O)N3CCC[C@H]3COc3ccc(F)cc3F)cc21

Activity (Caspase-3 (Mus musculus)): inactive
SMILES: O=C1C(=O)N(Cc2ccc(I)cc2)c2ccc(S(=O)(=O)N3CCC[C@H]3COc3ccccc3)cc21

pEC50 (Caspase-7): 7.74 | pEC50 (Caspase-6): < 5.30 | pEC50 (Caspase-3): 7.90 | pEC50 (Caspase-1): < 5.30 | pEC50 (Caspase-8): < 5.30
SMILES: O=C1C(=O)N(Cc2ccc(F)cc2)c2ccc(S(=O)(=O)N3CCC[C@H]3COCc3cn(CCF)nn3)cc21

Stability [6]: Stable
SMILES: O=C1C(=O)N(Cc2ccc(F)cc2)c2ccc(S(=O)(=O)N3CCCC3)cc21
